Laboratory results reported in ChEMBL document CHEMBL3792386, “Design, Synthesis, and Biological Evaluation of Novel Selenium (Se-NSAID) Molecules as Anticancer Agents” (J Med Chem, 2016).
The source made the active and inactive calls. The calls are words filed in the database; no cut-off is given here.

Tests used:
[1] = system: HCT-116; test: Effect on cell cycle in human HCT116 cells assessed as inhibition of cyclin B1 expression at 1 to 10 uM after 24 hrs by Western blot method; type: functional, cell-based
Summary of the method: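 CRC cells treated at indicated doses for 24 h. Whole-cell lysates made in RIPA buffer with protease and phosphatase inhibitors and cleared at 15,000 rpm for 10 min. Resolved on 4-12% gels, transferred to PVDF, probed for cell-cycle proteins, detected by ECL. Membranes stripped for sequential probing.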

[2] = system: HCT-116; test: Induction of apoptosis in human HCT116 cells assessed as dead cells at 5 uM after 24 hrs by annexin V/7-ADD staining-based flow cytometry (reference value: 3.10%); type: functional
[3] = system: HCT-116; test: Induction of ROS generation in human HCT116 cells at 5 uM after 24 hrs by flow cytometry (reference value: 12.42%); type: functional
[4] = system: HCT-116; test: Induction of ROS generation in human HCT116 cells at 10 uM after 3 hrs by flow cytometry (reference value: 8.06%); type: functional
[5] = system: HT-29; test: Antiproliferative activity against human HT-29 cells assessed as reduction in cell viability after 24 hrs by MTT assay; type: functional, cell-based; settings: HT-29, 24 h
Summary of the method: (§1)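 3000 cells/well incubated in triplicate with serial concentrations of compound for 24, 48 or 72 h at 37 °C. MTT (5.0 mg/mL solution) added 3 h before the end. Formazan dissolved in DMSO, absorbance read at 570 and 630 nm. Viability normalised to vehicle control. IC50 from non-linear regression (variable slope), mean ± SD of triplicates.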

[6] = system: MDA-MB-231; test: Antiproliferative activity against human MDA-MB-231 cells assessed as reduction in cell viability after 24 hrs by MTT assay; type: functional, cell-based; settings: MDA-MB-231, 24 h; summary of the method: as §1
[7] = Antiproliferative activity against human PANC1 cells assessed as reduction in cell viability after 72 hrs by MTT assay; type: functional, cell-based; settings: PANC-1, 72 h; summary of the method: as §1
[8] = Antiproliferative activity against human HCT116 cells assessed as reduction in cell viability after 72 hrs by MTT assay; type: functional, cell-based; settings: HCT-116, 72 h; summary of the method: as §1

With `CC(=O)Oc1ccccc1C(=O)NCC[Se]C#N` the inhibition [1] was “Active”, the Activity [2] was 1.3% and the Activity [3] was 66.42%. For the same molecule, the Activity [4] was 9%, the IC50 [5] was 3.4 µM and the IC50 [6] was 21.1 µM. For the same molecule, the IC50 [7] was 2.6 µM and the IC50 [8] was 2.1 µM.
